Screening data (PubChem)
Sampled rows, rich in hits. Any-hit rate of the full collection: about 1.9%.
MBD2 inh = inhibitors of MBD2 binding to methylated DNA, primary screen, biochemical, TR-FRET, DNA-binding domain, human; Methyl-CpG-binding domain protein 2 (Homo sapiens), Q9UBB5; MBD2 binding to methylated oligonucleotide; inhibition, % at 4.4 µM; 370,000 tested, 0.31% active; AID 686964, 2013; in the data active = inhibition above about 13%
TDP2 absorb = human TDP2 enzyme inhibitors, primary screen, biochemical, epi absorbance, recombinant enzyme | 370,000 tested, 0.34% active | inhibition, % at 12.8 µM | Tyrosyl-DNA phosphodiesterase 2 (Homo sapiens), O95551 | T5PNP hydrolysis, p-nitrophenol absorbance 415 nm | AID 720702, 2013;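 active = inhibition above the mean of all tested compounds plus 3 SD, set per campaign, cut at about 25% in these data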
Target sequence (O95551 whole entry, looked up): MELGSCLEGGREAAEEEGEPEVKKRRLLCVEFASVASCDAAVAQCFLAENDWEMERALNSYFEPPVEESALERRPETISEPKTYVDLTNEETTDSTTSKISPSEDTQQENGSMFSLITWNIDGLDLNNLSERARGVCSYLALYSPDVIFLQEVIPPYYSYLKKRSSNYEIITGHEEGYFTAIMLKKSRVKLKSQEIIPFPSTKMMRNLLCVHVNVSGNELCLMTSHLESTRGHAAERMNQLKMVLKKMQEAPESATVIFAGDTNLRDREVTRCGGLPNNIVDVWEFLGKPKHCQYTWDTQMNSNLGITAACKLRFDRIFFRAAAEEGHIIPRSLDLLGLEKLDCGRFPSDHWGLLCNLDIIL
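Assay system: Recombinant human TDP2 | Quantity: 120 nM TDP2 per well | Incubation: 2 h at 37 °C | Signal: Epi absorbance | Evaluation: Percent inhibition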
Rin1 Abl inh = inhibitors of Rin1-Abl protein binding, primary screen, biochemical, TR-FRET. Tyrosine-protein kinase ABL1 (Homo sapiens) + Ras and Rab interactor 1 (Homo sapiens), …. inhibition, % at 7.35 µM. 360,000 tested, 0.4% active; in the data active = inhibition above about 5%, passing the limit was not always enough
UHRF1 binding = UHRF1 methylated DNA binding inhibitors, primary screen, counter-screen for MBD2 inhibitor project, biochemical, TR-FRET, human UHRF1, single concentration | E3 ubiquitin-protein ligase UHRF1 (Homo sapiens), Q96T88 | UHRF1 binding to methylated oligo | inhibition, % at 4.4 µM | 370,000 tested, 0.75% active | AID 687016, 2013; in the data active = inhibition above about 21%;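 note: UHRF1 SRA domain binding a hemimethylated CpG hairpin DNA probe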
LEDGF integ inh = blockers of LEDGF/p75-dependent integrase strand transfer – biochemical, TR-FRET, high throughput, primary screen. HIV-1 integrase (with human LEDGF/p75). TR-FRET IN-LEDGF/p75 DNA integration, Eu/Cy5. inhibition, % at 3.7 µM. 370,000 tested, 0.64% active;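 active = inhibition above the screen-wide mean plus 3 SD, cut at about 13% in these data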;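 note: signal is the Cy5 over europium emission ratio at 671 and 618 nm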
Rin1-Abl confirm = Rin1-Abl binding inhibitor retest, confirmation, biochemical, TR-FRET; 1,300 tested, 49% active; shares compounds with Rin1 Abl inh; inhibition, % at 7.35 µM; AID 602124, 2011; purified proteins; in the data active = inhibition above about 6.5%
GFP quench = GFP fluorescence inhibitors and quenchers, artefact control for Rin1-Abl interaction inhibitor project, biochemical; shares compounds with Rin1 Abl inh; inhibitors/quenchers counterscreen; inhibition, % at 6.75 µM; 1,300 tested, 8.5% active; in the data active = inhibition above about 6.5%;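 note: ABL1-eGFP fusion protein alone without its partner RIN1-SBP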
GFP quench DR = GFP fluorescence inhibitors and quenchers, dose response, artefact control for Rin1-Abl interaction inhibitor project, biochemical; shares compounds with Rin1 Abl inh; GFP fluorescence interference/quenching counterscreen; IC50, µM; 230 tested, under 10 active; AID 602182, 2012; call rule not given here;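 note: ABL1-eGFP fusion protein alone without its RIN1 binding partner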
UHRF1 ctr MBD2 = UHRF1 methylated DNA binding inhibitors, counter-screen for MBD2 inhibitor project, biochemical, TR-FRET, human UHRF1; inhibition, % at 4.4 µM; 1,000 tested, 25% active; AID 720530, 2013; UHRF1 binding to methylated oligonucleotide; shares compounds with MBD2 inh; in the data active = inhibition above about 21%;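 note: UHRF1 SRA domain binding a labeled hemimethylated CpG hairpin DNA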
MBD2 confirm = inhibitors of MBD2 binding to methylated DNA, confirmation, biochemical, TR-FRET, DNA-binding domain, human; AID 720531, 2013; 1,000 tested, 26% active; inhibition, % at 4.4 µM; TR-FRET MBD2-DBD binding to methylated oligonucleotide; shares compounds with MBD2 inh
IN multimer act = HIV-1 IN multimer formation enhancers, counter-screen for LEDGF/p75 integration inhibitor project, biochemical, TR-FRET; shares compounds with LEDGF integ inh; TR-FRET HIV-1 integrase multimerization; activation, % at 7.7 µM; 2,000 tested, 17% active; AID 1053131, 2014; in the data active = activation above about 8.9%
TR-FRET interf = TR-FRET optical interference artefacts, confirmation, artefact control for LEDGF/p75-dependent integration inhibitor project, biochemical, HIV-1 IN multimerization; 2,000 tested, under 10 active; shares compounds with LEDGF integ inh; inhibition, % at 7.7 µM; TR-FRET optical interference counterscreen;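 active = inhibition above the mean over all tested compounds plus 3 SD, which no compound reached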
IN-LEDGF confirm = inhibitors of HIV-1 IN-LEDGF/p75 DNA integration, confirmation, biochemical, TR-FRET | shares compounds with LEDGF integ inh | TR-FRET LEDGF/p75-dependent HIV-1 integration | inhibition, % at 3.7 µM | 2,000 tested, 36% active
Large screens that a line does not name were inactive (follow-up assays come after a bar, where shown). Cut-off read from the data, not from the text of the source, unless noted: active = inhibition above about 14%; inactive = the rest.

COC(=O)c1cc(O)cc(OC)c1Oc1cc(C)cc(O)c1C(=O)O	MBD2 inh 14, Rin1 Abl inh 20, UHRF1 binding 29, LEDGF integ inh 19 | Rin1-Abl confirm 21 | GFP quench inactive | GFP quench DR inactive | UHRF1 ctr MBD2 56 | MBD2 confirm 30 | IN multimer act 40 | TR-FRET interf inactive | IN-LEDGF confirm 58
Cc1ccc(S(=O)(=O)N2O[C@@H](c3ccccc3)C[C@H]2CON2C(C)(C)CCCC2(C)C)cc1	none (no result: Rin1 Abl inh)
CCOC(=O)CCCCC(=O)c1[nH]c(=O)[nH]c1CSc1nnc2c3ccccc3n(C(C)C)c2n1	Rin1 Abl inh 53, LEDGF integ inh 28 | Rin1-Abl confirm 68 | GFP quench inactive | GFP quench DR inactive | IN multimer act inactive | TR-FRET interf inactive | IN-LEDGF confirm inactive
CN=c1scc(-c2ccccc2F)n1/N=C/c1ccc(O)c(O)c1O	Rin1 Abl inh 6.3, LEDGF integ inh 22 | Rin1-Abl confirm 8.8 | GFP quench 6.7 | IN multimer act inactive | TR-FRET interf inactive | IN-LEDGF confirm 28
COc1cccc(CNc2cccc3cccnc23)c1O	none
CC(C(=O)N(C)C1CCS(=O)(=O)C1)N1C(=O)/C(=C/c2ccc(F)cc2)SC1=S (configuration not stated)	none
Cc1ccccc1CSCC(=O)NC1CCCC1	none (no result: MBD2 inh, TDP2 absorb, UHRF1 binding, LEDGF integ inh)
CC1(C(=O)NS(=O)(=O)C2CC2)CCCN(C(=O)COc2ccc(Cl)cc2Cl)C1 (configuration not stated)	none
CCCn1c2ccccc2c2nnc(SCc3[nH]c(=O)[nH]c3C(=O)CCCCC(=O)OCC)nc21	Rin1 Abl inh 52, LEDGF integ inh 30 | Rin1-Abl confirm 56 | GFP quench inactive | GFP quench DR inactive | IN multimer act inactive | TR-FRET interf inactive | IN-LEDGF confirm 19
